Where a SMILES comes first, the peptide text is derived from it. [ ]: non-standard residue; d: D form. The star is where a group is joined. Phe(4-NO2) = N[C@@H](Cc1ccc([N+](=O)[O-])cc1)C(=O)O; Chlorambucil = O=C(CCCc1ccc(N(CCCl)CCCl)cc1)*; Phe(4-NH2) = Nc1ccc(C[C@H](N)C(=O)O)cc1
Key:
Format in all cases: functional
[1] = Compound was evaluated for its ability to inhibit the thrombin-initiated clotting time of citreated human plasma.; set-up: concentration or dose not given beside the values
Method in brief: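 Bovine thrombin in saline, dosed to give a 20 s clot, added to 200 µL citrated human plasma plus 100 µL saline containing peptide at 37 °C. Time to first clot recorded. Chlorambucil peptides came from DMSO stock diluted in saline; optional 15 min, 4 °C preincubation with plasma or thrombin. Molar activity from dose-response slope versus reference, with molarity from amino acid analysis.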

Homo sapiens = organism: Homo sapiens; assay: Compound was evaluated for its ability to inhibit fibrin polymerization.; set-up: concentration or dose not given beside the values; settings: dose or concentration not given here
Method in brief: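 Fibrin monomer from human fibrinogen (8.3 mg protein/mL solution) diluted into phosphate buffer (80 mM, pH 6.3) containing peptide; reaggregation followed at 350 nm. Optional preincubation: peptide in 1 M NaBr/0.05 M NaOAc pH 5.3 with monomer, 15 min, room temperature, before buffer addition. Molar activity from linear dose-response slope versus reference tetrapeptide, averaged values.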

[2] = target: Prothrombin (Homo sapiens) (UniProt P00734); assay: Compound was evaluated for its ability to inhibit thrombin catalyzed amidolysis; settings: concentration not given here
Method in brief: (§1)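 Thrombin (0.5 unit) at 37 °C with 0.25 mL of 1 mM Tos-Gly-Pro-Arg-p-nitroanilide, 0.25 mL saline containing 2 mg/mL peptide, and 1.5 mL saline. Chromophore read at 405 nm. Where indicated, peptide and thrombin were preincubated 15 min at 4 °C before substrate addition.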

[3] = target: Prothrombin (Homo sapiens) (UniProt P00734); assay: Compound was evaluated for its ability to inhibit thrombin catalyzed amidolysis.; set-up: concentration or dose not given beside the values; settings: concentration not given here; method in brief: as §1
[4] = Relative potency was determined

Row | Structure (SMILES) | Inhibition [1] [%] | inhibition (Homo sapiens) [%] | inhibition [2] [%] | inhibition [3] [%] | Relative potency [4]
1 | N=C(N)NCCC[C@H](NC(=O)[C@@H]1CCCN1C(=O)CCCc1ccc(N(CCCl)CCCl)cc1)C(=O)N1CCC[C@H]1C(=O)O | 0 |  |  |  | 
2 | N=C(N)NCCC[C@H](NC(=O)CCCc1ccc(N(CCCl)CCCl)cc1)C(=O)N1CCC[C@H]1C(=O)O | 0 |  |  |  | 
3 | NCC(=O)N1CCC[C@H]1C(=O)N[C@@H](CCCN=C(N)N)C(=O)N1CCC[C@H]1C(=O)O | 100 | 100 | 0 |  | 
4 | N=C(N)NCCC[C@H](NC(=O)[C@@H]1CCCN1C(=O)CNC(=O)CCCc1ccc(N(CCCl)CCCl)cc1)C(=O)N1CCC[C@H]1C(=O)O (Chlorambucil-GPRP-OH) | 0 |  |  |  | 
5 | NCC(=O)N1CCC[C@H]1C(=O)N[C@@H](CCCN=C(N)N)C(=O)N1CCC[C@H]1C(=O)N[C@@H](Cc1ccc(N)cc1)C(=O)O (H-GPRP[Phe(4-NH2)]-OH) | 81 | 105 |  | 0 | 
6 | NCC(=O)N1CCC[C@H]1C(=O)N[C@@H](CCCN=C(N)N)C(=O)N[C@@H](Cc1ccc(N)cc1)C(=O)O (H-GPR[Phe(4-NH2)]-OH) | 5 | 22 |  | 0 | 0.22
7 | NCC(=O)N1CCC[C@H]1C(=O)N[C@@H](Cc1ccc([N+](=O)[O-])cc1)C(=O)N1CCC[C@H]1C(=O)O (H-GP[Phe(4-NO2)]P-OH) | 0 |  |  | 0 | 
8 | NCC(=O)N[C@@H](Cc1ccc([N+](=O)[O-])cc1)C(=O)N[C@@H](CCCN=C(N)N)C(=O)N1CCC[C@H]1C(=O)O (H-G[Phe(4-NO2)]RP-OH) | 10 |  |  | 0 | 
9 | NCC(=O)N1CCC[C@H]1C(=O)N[C@@H](CCCN=C(N)N)C(=O)N[C@@H](Cc1ccc([N+](=O)[O-])cc1)C(=O)O (stereo in doubt; 9) [listing 1 of 2 here] | 2 |  |  |  | 
10 | NCC(=O)N1CCC[C@H]1C(=O)N[C@@H](CCCN=C(N)N)C(=O)N[C@@H](Cc1ccc([N+](=O)[O-])cc1)C(=O)O (stereo in doubt; 9) [listing 2 of 2 here] |  | 0 |  | 0 | 
11 | NCC(=O)N1CCC[C@H]1C(=O)N[C@@H](CCCN=C(N)N)C(=O)N1CCC[C@H]1C(=O)N[C@@H](Cc1ccc([N+](=O)[O-])cc1)C(=O)O (stereo in doubt; 10) [listing 1 of 2 here] | 73 |  |  |  | 
12 | NCC(=O)N1CCC[C@H]1C(=O)N[C@@H](CCCN=C(N)N)C(=O)N1CCC[C@H]1C(=O)N[C@@H](Cc1ccc([N+](=O)[O-])cc1)C(=O)O (stereo in doubt; 10) [listing 2 of 2 here] |  | 88 |  | 0 | 0.83
13 | NCC(=O)N1CCC[C@H]1C(=O)N[C@@H](CCCN=C(N)N)C(=O)N[C@@H](Cc1ccc([N+](=O)[O-])cc1)C(=O)O (stereo in doubt; 19) [listing 1 of 2 here] | 14 |  |  |  | 
14 | NCC(=O)N1CCC[C@H]1C(=O)N[C@@H](CCCN=C(N)N)C(=O)N[C@@H](Cc1ccc([N+](=O)[O-])cc1)C(=O)O (stereo in doubt; 19) [listing 2 of 2 here] |  |  |  | 0 | 
15 | NCC(=O)N1CCC[C@H]1C(=O)N[C@@H](CCCN=C(N)N)C(=O)N1CCC[C@H]1C(=O)N[C@@H](Cc1ccc([N+](=O)[O-])cc1)C(=O)O (stereo in doubt; 20) |  |  |  | 0 | 
